Legend:
Assay type in all cases: functional, cell-based
SK-BR-3 = experiment: Cytotoxicity against human SK-BR-3 cells assessed as reduction in cell viability measured after 48 hrs by WST assay; settings: SK-BR-3, 48 h
In short: (§1)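 Cells grown at 37 °C, 5% CO2 with 10% fetal calf serum and penicillin/streptomycin: MCF7 and MDA-MB-231 in DMEM glucose, SKBR3 in DMEM F12 glutamine. Seeded at 12×10^3 cells/well, dosed after 24 h at 5–200 μM from DMSO stocks (DMSO […]) for 48 h. Doxorubicin positive control. Read-out was 10% WST for 1 h in the dark, absorbance at 440 nm. Triplicate, % inhibition versus control, IC50 estimated.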

MDA-MB-231 = experiment: Cytotoxicity against human MDA-MB-231 cells assessed as reduction in cell viability measured after 48 hrs by WST assay; settings: MDA-MB-231, 48 h; in short: as §1
MCF7 = experiment: Cytotoxicity against human MCF7 cells assessed as reduction in cell viability measured after 48 hrs by WST assay; settings: MCF7, 48 h; in short: as §1

Measured: IC50

CC(C)=CCC/C(C)=C/CC1(CC=C(C)C)C(=O)C(C(=O)c2ccc(O)c(O)c2)=C2OC(C)(C)C(O)C3OC23C1=O (stereo not given)
< 10 µM: all assays above

CC(C)=CCC/C(C)=C/C[C@]1(CC=C(C)C)C(=O)C2=C(OC(C)(C)C[C@H]2c2occc(=O)c2O)C(C(=O)c2ccc(O)c(O)c2)=C1O
< 10 µM: all assays above

CC(C)=CCC/C(C)=C/C[C@]1(CC=C(C)C)C(=O)C(O)=C(C(=O)c2ccc(O)c(O)c2)C1=O
< 10 µM: all assays above

CC(C)=CCC/C(C)=C/CC1(CC=C(C)C)C(=O)C(C(=O)c2ccc(O)c(O)c2)=C2OC(C)(C)CC3OC23C1=O (stereo not given)
< 10 µM: all assays above

CC(C)=CCC/C(C)=C/C[C@@]1(CC=C(C)C)C(=O)C2=C(OC(C)(C)C[C@H]2c2occc(=O)c2O)C(C(=O)c2ccc(O)c(O)c2)=C1O
< 10 µM: all assays above

— ChEMBL document CHEMBL4715729, “UPLC-QTOFMS(E)-Guided Dereplication of the Endangered Chinese Species Garcinia paucinervis to Identify Additional Benzophenone Derivatives” (J Nat Prod, 2016)
